# In ChEMBL document CHEMBL5149991 (J Med Chem, 2021):
# pEC50, pKd, pKi: −log10 of the molar value.
# Tests used:
# Histamine H3 receptor [1] = target: T1, Histamine H3 receptor (Homo sapiens, UniProt Q9Y5N1); experiment: Displacement of [3H]UR-PI294 from human histamine H3 receptor stably expressed in baculovirus infected Sf9 cell membrane co-expressing G-alphai2 and G-beta1gamma2 incubated for 60 mins by scintillation counting analysis; type: cell membranes
# Summary of the method: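 hH3R + Gαi2 + Gβ1γ2 expressed in Sf9 membranes. […] Mean ± SEM from N independent experiments in triplicate.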
# Histamine H2 receptor [2] = target: T2, Histamine H2 receptor (Homo sapiens, UniProt P25021); experiment: Displacement of [3H]UR-DE257 from human histamine H2 receptor stably expressed in baculovirus infected Sf9 cell membrane co-expressing RG-Salpha S incubated for 60 mins by scintillation counting analysis; type: cell membranes
# Histamine H1 receptor = Histamine H1 receptor (Homo sapiens, UniProt P35367)
# Histamine H4 receptor = Histamine H4 receptor (Homo sapiens, UniProt Q9H3N8)
# Histamine H2 receptor [3] = target: T2, Histamine H2 receptor; experiment: Agonist activity at human histamine H2 receptor stably expressed in HEK293T cells co-expressing ARRB2 incubated for 60 mins by beta-arrestin2 recruitment assay; type: functional, cell-based
# Histamine H2 receptor [4] = target: T2, Histamine H2 receptor; experiment: Agonist activity at human histamine H2 receptor stably expressed in HEK293T cells co-expressing NlucN-mGs/hH2R-NlucC assessed as induction of mini-Gs protein recruitment using furimazine as substrate measured for 45 mins by luminescence assay
# [5] = Chemical stability in pH 7.4 buffer measured at 0 to 2 weeks by HPLC analysis; type: physicochemical; details: time 0-2 weeks
# D(3) dopamine receptor [6] = target: T3, D(3) dopamine receptor (Homo sapiens, UniProt P35462); experiment: Agonist activity at human D3 receptor stably expressed in HEK293T cells co-expressing ElucN-betaarr2 hD3R-ElucC by beta-arrestin2 recruitment assay; type: functional, cell-based
# D(3) dopamine receptor [7] = target: T3, D(3) dopamine receptor; experiment: Displacement of [3H]N-methylspiperone from human D3 receptor stably expressed in HEK293T cells co-expressing luciferase and CEK incubated for 140 mins by radioligand competition binding based assay; type: cell-based
# D(2) dopamine receptor [8] = target: T4, D(2) dopamine receptor (Homo sapiens, UniProt P14416); experiment: Displacement of [3H]N-methylspiperone from human D2 long receptor stably expressed in HEK293T cells co-expressing luciferase and CEK incubated for 140 mins by radioligand competition binding based assay; type: cell-based
# D(2) dopamine receptor [9] = target: T4, D(2) dopamine receptor; type: functional, cell-based, HEK293T
# Histamine H3 receptor [10] = target: T1, Histamine H3 receptor
# T2 sequence (P25021 whole entry): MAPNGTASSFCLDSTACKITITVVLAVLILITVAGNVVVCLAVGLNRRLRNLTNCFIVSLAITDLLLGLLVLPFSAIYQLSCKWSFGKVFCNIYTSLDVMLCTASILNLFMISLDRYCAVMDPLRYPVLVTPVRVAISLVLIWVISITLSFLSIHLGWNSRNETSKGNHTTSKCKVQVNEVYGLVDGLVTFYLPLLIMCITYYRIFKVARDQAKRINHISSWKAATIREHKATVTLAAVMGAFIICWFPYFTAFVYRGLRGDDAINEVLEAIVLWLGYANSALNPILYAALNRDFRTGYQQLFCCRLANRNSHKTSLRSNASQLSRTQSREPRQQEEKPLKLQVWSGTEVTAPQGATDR
# T1 sequence (Q9Y5N1 whole entry): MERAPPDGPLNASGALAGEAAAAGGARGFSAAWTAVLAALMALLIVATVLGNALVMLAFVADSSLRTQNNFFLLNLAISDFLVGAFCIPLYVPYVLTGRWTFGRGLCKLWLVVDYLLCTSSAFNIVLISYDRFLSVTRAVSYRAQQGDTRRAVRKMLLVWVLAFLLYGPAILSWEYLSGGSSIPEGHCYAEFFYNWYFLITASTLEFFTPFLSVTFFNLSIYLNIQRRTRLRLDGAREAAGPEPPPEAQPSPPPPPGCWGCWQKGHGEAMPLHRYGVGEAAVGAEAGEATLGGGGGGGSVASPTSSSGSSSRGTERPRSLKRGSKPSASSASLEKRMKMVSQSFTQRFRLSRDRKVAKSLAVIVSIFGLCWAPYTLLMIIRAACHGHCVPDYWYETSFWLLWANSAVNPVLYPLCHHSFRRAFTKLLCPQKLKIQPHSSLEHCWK
# Chain of Histamine H1 receptor (P35367 whole entry): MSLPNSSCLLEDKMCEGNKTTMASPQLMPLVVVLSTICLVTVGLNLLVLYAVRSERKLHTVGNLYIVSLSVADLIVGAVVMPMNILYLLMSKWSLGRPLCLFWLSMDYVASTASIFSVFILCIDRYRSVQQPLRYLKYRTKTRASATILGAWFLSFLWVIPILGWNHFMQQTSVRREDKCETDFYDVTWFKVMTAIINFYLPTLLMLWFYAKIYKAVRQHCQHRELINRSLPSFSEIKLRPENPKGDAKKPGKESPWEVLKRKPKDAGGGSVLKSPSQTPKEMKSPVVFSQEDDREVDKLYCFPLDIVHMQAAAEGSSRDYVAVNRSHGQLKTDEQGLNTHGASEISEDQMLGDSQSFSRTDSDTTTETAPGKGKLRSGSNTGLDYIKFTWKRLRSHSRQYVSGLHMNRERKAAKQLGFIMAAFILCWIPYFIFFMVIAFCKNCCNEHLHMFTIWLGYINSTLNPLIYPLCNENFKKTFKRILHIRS
# T3 sequence (P35462 whole entry): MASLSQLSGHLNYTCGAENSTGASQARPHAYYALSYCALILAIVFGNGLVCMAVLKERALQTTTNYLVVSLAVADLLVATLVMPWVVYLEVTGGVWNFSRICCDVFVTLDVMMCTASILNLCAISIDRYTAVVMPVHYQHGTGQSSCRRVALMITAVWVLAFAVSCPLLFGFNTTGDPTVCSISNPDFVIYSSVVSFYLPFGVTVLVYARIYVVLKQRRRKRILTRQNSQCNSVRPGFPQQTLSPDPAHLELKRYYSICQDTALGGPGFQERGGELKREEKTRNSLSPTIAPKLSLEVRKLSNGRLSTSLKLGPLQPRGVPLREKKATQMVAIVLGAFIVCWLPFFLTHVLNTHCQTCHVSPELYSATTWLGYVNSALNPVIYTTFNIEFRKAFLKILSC
# T4 sequence (P14416 whole entry): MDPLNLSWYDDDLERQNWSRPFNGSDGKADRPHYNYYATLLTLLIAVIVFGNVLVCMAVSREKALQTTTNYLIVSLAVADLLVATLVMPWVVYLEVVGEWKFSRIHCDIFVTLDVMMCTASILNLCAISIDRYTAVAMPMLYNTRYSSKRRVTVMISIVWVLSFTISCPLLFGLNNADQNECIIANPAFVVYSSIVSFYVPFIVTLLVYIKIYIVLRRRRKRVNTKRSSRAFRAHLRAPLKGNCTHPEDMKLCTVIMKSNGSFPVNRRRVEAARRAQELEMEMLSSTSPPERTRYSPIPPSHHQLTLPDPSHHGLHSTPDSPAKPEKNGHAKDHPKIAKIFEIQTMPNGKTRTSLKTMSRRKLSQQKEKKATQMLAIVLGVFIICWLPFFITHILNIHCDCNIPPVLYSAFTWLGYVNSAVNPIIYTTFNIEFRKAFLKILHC
# Chain of Histamine H4 receptor (Q9H3N8 whole entry): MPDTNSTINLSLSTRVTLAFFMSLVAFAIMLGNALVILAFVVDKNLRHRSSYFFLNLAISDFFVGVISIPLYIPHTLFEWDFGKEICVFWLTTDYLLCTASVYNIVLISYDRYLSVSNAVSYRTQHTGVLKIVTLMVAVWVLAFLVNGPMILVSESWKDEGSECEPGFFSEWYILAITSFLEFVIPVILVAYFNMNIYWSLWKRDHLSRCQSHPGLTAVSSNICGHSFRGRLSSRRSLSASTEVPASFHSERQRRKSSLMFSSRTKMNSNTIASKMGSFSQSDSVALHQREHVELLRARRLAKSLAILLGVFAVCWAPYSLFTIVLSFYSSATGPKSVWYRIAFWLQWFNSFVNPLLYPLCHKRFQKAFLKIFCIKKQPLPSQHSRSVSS
Compound,pKi (Histamine H3 receptor [1]),pKi (Histamine H2 receptor [2]),pKd (Histamine H1 receptor),pKi (Histamine H1 receptor),pKd (Histamine H4 receptor),pKi (Histamine H4 receptor),pEC50 (Histamine H2 receptor [3]),pEC50 (Histamine H2 receptor [4]),Stability [5],pEC50 (D(3) dopamine receptor [6]),pKi (D(3) dopamine receptor [7]),pKi (D(2) dopamine receptor [8]),pEC50 (D(2) dopamine receptor [9]),pKd (Histamine H3 receptor [10]),pKi (Histamine H3 receptor [10])
Cc1nc(N)oc1CCCN/C(N)=N/C(=O)NCc1ccccc1,< 5.00,6.41,8.35,5.05,7.80,< 5.00,,,,,,,,,
Cc1ccc(CC(C)CNC(=O)/N=C(\N)Nc2cccc(-c3sc(N)nc3C)c2)cc1 (stereo unspecified),4.89,6.63,8.35,5.28,7.80,5.13,,,,,,,,,
CCCCCNC(=O)/N=C(\N)NCCCc1cnc(N)s1.O=C(O)C(F)(F)F.O=C(O)C(F)(F)F,< 5.00,7.64,8.35,5.02,7.80,< 5.00,7.25,8.22,Stable,,,,,,
Cc1ccc(CC(C)CNC(=O)/N=C(\N)NCCCc2cnc(N)s2)cc1 (stereo unspecified),5.32,7.19,8.35,5.60,7.80,5.35,6.63,7.11,,5.98,6.64,6.31,5.35,,
N/C(=N\C(=O)NCc1ccccc1)NCC1CCc2nc(N)sc2C1 (stereo unspecified),,6.52,8.35,5.41,7.80,5.23,,,,,,,,8.52,4.95
CCCCCNC(=O)/N=C(\N)Nc1cccc(-c2sc(N)nc2C)c1.O=C(O)C(F)(F)F.O=C(O)C(F)(F)F,5.02,6.72,8.35,5.18,7.80,5.13,,,Stable,,,,,,
Cc1nc(N)sc1-c1ccc(N/C(N)=N/C(=O)NCC(C)C2CCCCC2)cc1 (stereo unspecified),5.25,6.51,8.35,5.54,7.80,5.11,,,,,,,,,
Cc1nc(N)sc1-c1cccc(N/C(N)=N/C(=O)NCc2ccccc2)c1,< 5.00,6.52,8.35,5.14,7.80,< 5.00,,,,,,,,,
N/C(=N\C(=O)NCc1ccccc1)NCCCc1cnc(N)s1,< 5.00,7.57,8.35,5.25,7.80,< 5.00,7.31,8.31,,7.17,7.13,5.34,5.47,,
C[C@@H](NC(=O)/N=C(\N)NCCCc1c[nH]cn1)c1ccccc1,8.77,8.21,8.35,5.40,7.80,8.07,,,,,,,,,
Cc1nnc(CCCN/C(N)=N/C(=O)NCCCCCCCCN)s1,4.93,5.74,8.35,6.51,7.80,< 5.00,,,,,,,,,
Cc1nnc(CCCN/C(N)=N/C(=O)NCC(C)C2CCCCC2)s1 (stereo unspecified),,5.98,8.35,5.15,7.80,< 5.00,,,,,,,,8.52,4.94
Cc1ccc(CC(C)CNC(=O)/N=C(\N)Nc2ccc(-c3sc(N)nc3C)cc2)cc1 (stereo unspecified),5.08,6.48,8.35,5.74,7.80,5.20,,,,,,,,8.52,5.08
Cc1ccc(CC(C)CNC(=O)/N=C(\N)NCCCc2nnc(N)o2)cc1 (stereo unspecified),5.04,6.17,8.35,5.57,7.80,< 5.00,,,,,,,,,
CCCCCNC(=O)/N=C(\N)Nc1ccc(-c2sc(N)nc2C)cc1.O=C(O)C(F)(F)F.O=C(O)C(F)(F)F,4.94,6.34,8.35,5.43,7.80,5.11,,,Stable,,,,,8.52,4.94
Cc1nc(N)sc1-c1ccc(N/C(N)=N/C(=O)NCC(C)CCCc2ccccc2)cc1 (stereo unspecified),5.10,6.50,8.35,5.12,7.80,5.22,,,,,,,,8.52,5.10
CCCN[C@H]1CCc2nc(N)sc2C1 [PRAMIPEXOLE],,4.86,8.35,,7.80,,,6.78,,,,,,,

Compound,pKi (Histamine H3 receptor [1]),pKi (Histamine H2 receptor [2]),pKd (Histamine H1 receptor),pKi (Histamine H1 receptor),pKd (Histamine H4 receptor),pKi (Histamine H4 receptor),pEC50 (Histamine H2 receptor [3]),pEC50 (Histamine H2 receptor [4]),Stability [5],pEC50 (D(3) dopamine receptor [6]),pKi (D(3) dopamine receptor [7]),pKi (D(2) dopamine receptor [8]),pEC50 (D(2) dopamine receptor [9]),pKd (Histamine H3 receptor [10]),pKi (Histamine H3 receptor [10])
Cc1ccc(CC(C)CNC(=O)/N=C(\N)NCC2CCc3nc(N)sc3C2)cc1 (stereo unspecified),,6.97,8.35,6.74,7.80,5.47,,,,,,,,8.52,5.71
Cc1nc(N)sc1-c1ccc(N/C(N)=N/C(=O)NC2CCCCC2)cc1,4.91,6.26,8.35,5.26,7.80,5.16,,,,,,,,8.52,4.91
C[C@@H](NC(=O)/N=C(\N)NCCCn1cc(CN(C)C)nn1)c1ccccc1,4.99,5.35,8.35,< 5.00,7.80,< 5.00,,,,,,,,,
Cc1nnc(CCCN/C(N)=N/C(=O)NCc2ccccc2)s1,< 5.00,5.25,8.35,4.97,7.80,< 5.00,,,,,,,,,
Cc1nc(N)oc1CCCN/C(N)=N/C(=O)NCC(C)C1CCCCC1.O=C(O)C(F)(F)F.O=C(O)C(F)(F)F (stereo unspecified),5.08,6.61,8.35,5.22,7.80,5.12,,,Stable,,,,,,
CCCCCCNC(=O)/N=C(\N)NCCCc1nnc(N)o1.O=C(O)C(F)(F)F.O=C(O)C(F)(F)F,< 5.00,6.41,8.35,5.05,7.80,< 5.00,,,Stable,,,,,,
NCCCCCCCCNC(=O)/N=C(\N)NCCCc1nnc(N)s1,< 5.00,7.48,8.35,6.28,7.80,< 5.00,,,,,,,,,
Cc1nc(N)sc1-c1ccc(N/C(N)=N/C(=O)NCc2ccccc2)cc1,5.07,6.67,8.35,5.89,7.80,4.92,,,,,,,,8.52,5.07
Cc1nc(N)sc1-c1ccc(N/C(N)=N/C(=O)NCCCCCCNC(=O)/N=C(\N)Nc2ccc(-c3sc(N)nc3C)cc2)cc1,5.71,6.46,8.35,5.67,7.80,5.67,,,,,,,,,
N/C(=N\C(=O)NCCCCCCCCNC(=O)/N=C(\N)NCCCc1nnc(N)s1)NCCCc1nnc(N)s1,5.16,8.32,8.35,5.74,7.80,5.05,,,,,,,,,
Cc1nc(N)sc1-c1cccc(N/C(N)=N/C(=O)NCCCCCCNC(=O)/N=C(\N)Nc2cccc(-c3sc(N)nc3C)c2)c1,6.15,6.42,8.35,5.84,7.80,5.63,,,,,,,,,
CC(CCCc1ccccc1)CNC(=O)/N=C(\N)NCCCc1nnc(N)s1 (stereo unspecified),5.40,,8.35,5.29,7.80,5.31,,,,6.33,6.49,6.35,,,
CCCCCNC(=O)/N=C(/N)NCCCc1nnc(C)s1.O=C(O)C(F)(F)F,< 5.00,5.66,8.35,< 5.00,7.80,< 5.00,,,Stable,,,,,,
Cc1nc(N)sc1-c1cccc(N/C(N)=N/C(=O)NCC(C)CCCc2ccccc2)c1 (stereo unspecified),4.97,6.63,8.35,4.88,7.80,5.15,,,,,,,,,
CCCCCNC(=O)/N=C(\N)NCC1CCc2nc(N)sc2C1.O=C(O)C(F)(F)F.O=C(O)C(F)(F)F (stereo unspecified),5.18,6.81,8.35,5.28,7.80,5.23,,,Stable,,,,,8.52,5.18
CC(CCCc1ccccc1)CNC(=O)/N=C(\N)NCC1CCc2nc(N)sc2C1 (stereo unspecified),5.76,6.96,8.35,5.41,7.80,5.39,,,,,,,,8.52,5.76
